Experimental data: ChEMBL document CHEMBL5360580 (Eur J Med Chem, 2023)

Key:
[1] = test system: SARS-CoV-2; experiment: Antiviral activity against SARS-CoV-2 infected in African green monkey Vero E6 cells assessed as inhibition of viral replication at 1 uM incubated for 24 hrs by IFA assay relative to control; format: functional; conditions: Severe acute respiratory syndrome coronavirus 2, Vero C1008
[2] = Aqueous solubility of compound at 0.5 mg/mL in presence of acetonitrile by HPLC analysis; format: physicochemical; conditions: buffer
Summary of the method: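 Compound was suspended in water, vortexed vigorously and filtered through a 0.22 μm membrane. The filtrate was diluted 2-fold with 80% acetonitrile and analysed by reversed-phase amide HPLC. Concentration was read against a standard curve prepared from a 0.5 mg/mL solution in 80% acetonitrile. Single determination.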

[3] = Prodrug conversion in ICR mouse plasma assessed as Observed AUC (0 to infinity) of compound 5-chloro-4-fluoro-2-hydroxy-N-(4-(trifluoromethoxy)phenyl)benzamide at 30 mg/kg, po and 2.5 mg/kg, iv measured upto 24 hrs by LC-MS/MS analysis; format: ADME, organism-based; set-up: time < 24 hrs, dose 30 mg/kg, route po; conditions: in vivo
Summary of the method: (§1)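 Prodrugs were given to fasted ICR (CD-1) mice (N = 3) in DMSO/0.5% HMPC (5/95), at 30 mg/kg po or 2.5 mg/kg iv. Serum from femoral-vein blood taken 0.25–24 h was analysed by LC-MS/MS for the released parent compound, with mole correction applied to the parameters.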

[4] = Prodrug conversion in ICR mouse plasma assessed as AUClast of compound 5-chloro-4-fluoro-2-hydroxy-N-(4-(trifluoromethoxy)phenyl)benzamide at 30 mg/kg, po and 2.5 mg/kg, iv measured upto 24 hrs by LC-MS/MS analysis; format: ADME, organism-based; set-up: dose 30 mg/kg, time < 24 hrs, route po; conditions: in vivo; summary of the method: as §1
[5] = Prodrug conversion in ICR mouse plasma assessed as Cmax of compound 5-chloro-4-fluoro-2-hydroxy-N-(4-(trifluoromethoxy)phenyl)benzamide at 30 mg/kg, po and 2.5 mg/kg, iv measured upto 24 hrs by LC-MS/MS analysis; format: ADME, organism-based; set-up: time < 24 hrs, dose 30 mg/kg, route po; conditions: in vivo; summary of the method: as §1
[6] = Prodrug conversion in ICR mouse plasma assessed as oral bioavailability of compound 5-chloro-4-fluoro-2-hydroxy-N-(4-(trifluoromethoxy)phenyl)benzamide at 30 mg/kg measured upto 24 hrs by LC-MS/MS analysis; format: ADME, organism-based; conditions: in vivo; summary of the method: as §1
[7] = Prodrug conversion in ICR mouse plasma assessed as half life of compound 5-chloro-4-fluoro-2-hydroxy-N-(4-(trifluoromethoxy)phenyl)benzamide at 30 mg/kg, po and 2.5 mg/kg, iv measured upto 24 hrs by LC-MS/MS analysis; format: ADME, organism-based; conditions: in vivo; summary of the method: as §1
[8] = Prodrug conversion in ICR mouse plasma assessed as Observed MRT (0 to infinity) of compound 5-chloro-4-fluoro-2-hydroxy-N-(4-(trifluoromethoxy)phenyl)benzamide at 30 mg/kg, po and 2.5 mg/kg, iv measured upto 24 hrs by LC-MS/MS analysis; format: ADME, organism-based; conditions: in vivo; summary of the method: as §1
[9] = Selectivity index, ratio of CC50 for cytotoxicity against African green monkey Vero E6 to EC50 for antiviral activity against SARS-CoV-2 infected in African green monkey Vero E6 cells; format: toxicity, cell-based, Vero C1008; conditions: read-out: Ratio CC50/EC50
[10] = test system: Vero C1008; experiment: Cytotoxicity against African green monkey Vero E6 cells assessed as reduction in cell viability measured after 48 hrs by CCK-8 assay; format: toxicity, cell-based; conditions: chlorocebus sabaeus, vero c1008, 48 h
[11] = test system: SARS-CoV-2; experiment: Antiviral activity against SARS-CoV-2 infected in African green monkey Vero E6 cells assessed as inhibition of viral replication incubated for 24 hrs by IFA assay; format: functional, organism-based; conditions: Severe acute respiratory syndrome coronavirus 2, Vero C1008, 24 h

O=S(=O)(Nc1ccc(C(F)(F)F)cc1)c1cc(Cl)ccc1O
inhibition at 1 µM [1]: < 10%

CC(=O)Oc1cc(F)c(Cl)cc1C(=O)Nc1ccc(OC(F)(F)F)cc1
solubility [2]: 0.71 µg/mL
AUC [3]: 16726 ng·h/mL
AUClast [4]: 16458 ng·h/mL
Cmax [5]: 4771 ng/mL
F [6]: 37.61%
t1/2 [7]: 3.57 h
MRT [8]: 6.03 h

O=C(Nc1ccc(C(F)(F)F)cc1)c1cc(F)ccc1O
selectivity ratio [9]: 0.98
CC50 [10]: 1610 nM
inhibition at 1 µM [1]: 92%
EC50 [11]: 1640 nM

O=C(Nc1ccc(C(F)(F)F)cc1)c1cc(Cl)cc([N+](=O)[O-])c1O
inhibition at 1 µM [1]: 50%

CC(=O)c1cc(Cl)cc(C(=O)Nc2ccc(C(F)(F)F)cc2)c1O
inhibition at 1 µM [1]: 50%

O=C(Nc1ccc(C(F)(F)F)cc1)c1ccccc1O
inhibition at 1 µM [1]: < 10%

CS(=O)(=O)Nc1ccc(NC(=O)c2cc(Cl)ccc2O)c(Cl)c1
inhibition at 1 µM [1]: < 10%

O=C(Nc1ccc(C(F)(F)F)c(Cl)c1)c1cc(Cl)c(F)cc1O
selectivity ratio [9]: 1.69
CC50 [10]: 4520 nM
inhibition at 1 µM [1]: 95%
EC50 [11]: 2670 nM

O=C(Nc1ccc(C(F)(F)F)cc1Cl)c1cc(Cl)ccc1O
inhibition at 1 µM [1]: 79%

COc1ccc(Cl)cc1C(=O)Nc1ccc(C(F)(F)F)cc1
inhibition at 1 µM [1]: < 10%

O=C(Nc1ccc(C(F)(F)F)cc1)c1cc(Cl)cnc1O
inhibition at 1 µM [1]: 50%

O=C(Nc1ccc(SC(F)(F)F)cc1)c1cc(Cl)c(F)cc1O
selectivity ratio [9]: 1.63
CC50 [10]: 2630 nM
inhibition at 1 µM [1]: 87%
EC50 [11]: 1610 nM

N#Cc1ccc(Cl)cc1C(=O)Nc1ccc(C(F)(F)F)cc1
inhibition at 1 µM [1]: < 10%

O=C(Nc1ccc(OC(F)(F)F)cc1)c1cc(Cl)ccc1O
inhibition at 1 µM [1]: 55%
